Experimental data reported in ChEMBL document CHEMBL1151747, “Orally bioavailable isothioureas block function of the chemokine receptor CXCR4 in vitro and in vivo” (J Med Chem, 2008).
One block for each compound: values may come before it.

Assays:
[1] = biological target: T1, C-X-C chemokine receptor type 4 (Homo sapiens, UniProt P61073); assay: Displacement of [125I]CXCL12 from CXCR4 in human CEM cells; assay type: cell-based, CCRF-CEM
Procedure, shortened: (§1)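 Scintillation proximity assay. Membranes come from CEM cells (human CXCR4) or IR983F cells (rat CXCR4), prepared by homogenization in 20 mM HEPES, 1 mM EDTA pH 7.4 and stored at -80 °C. Nonspecific binding is defined with 400 nM unlabeled CXCL12. Incubation is 2 h at room temperature with shaking, then scintillation counting.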

[2] = biological target: T1, C-X-C chemokine receptor type 4; assay: Activity at CXCR4 in human CEM cells assessed as inhibition of CXCL12-induced calcium mobilization; assay type: functional, cell-based, CCRF-CEM
Procedure, shortened: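 CEM cells are loaded with 4 µM Fluo-4 for 1 h at 37 °C, washed, then preincubated with antagonist for 2 h. Wells are run in quadruplicate on FLIPR.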

[3] = system: Human immunodeficiency virus 1; assay: Antiviral activity against X4-tropic HIV1 3B assessed as inhibition of viral attachment; assay type: functional, organism-based; details: Human immunodeficiency virus 1, 3B
[4] = biological target: C-X-C chemokine receptor type 4 (Rattus norvegicus, UniProt O08565); assay: Displacement of [125I]CXCL12 from CXCR4 in rat IR983F cells; assay type: cell-based; procedure, shortened: as §1
Blood [5] = assay: Inhibition of CXCL12-induced actin polymerization in human whole blood; assay type: functional, tissue-based
Procedure, shortened: (§2)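 EDTA whole blood (100 µL) is preincubated with inhibitor diluted in PBS for 10 min at room temperature. CXCL12 (100 nM final) is added for 25 s at ambient temperature. […] Neutrophil F-actin is read by flow cytometry.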

Blood [6] = assay: Inhibition of CXCL12-induced actin polymerization in rat whole blood; assay type: functional, tissue-based; procedure, shortened: as §2
Cytochrome P450 1A2 = biological target: T2, Cytochrome P450 1A2 (Homo sapiens, UniProt P05177); assay: Inhibition of CYP1A2; assay type: ADME
T2 sequence (P05177 whole entry): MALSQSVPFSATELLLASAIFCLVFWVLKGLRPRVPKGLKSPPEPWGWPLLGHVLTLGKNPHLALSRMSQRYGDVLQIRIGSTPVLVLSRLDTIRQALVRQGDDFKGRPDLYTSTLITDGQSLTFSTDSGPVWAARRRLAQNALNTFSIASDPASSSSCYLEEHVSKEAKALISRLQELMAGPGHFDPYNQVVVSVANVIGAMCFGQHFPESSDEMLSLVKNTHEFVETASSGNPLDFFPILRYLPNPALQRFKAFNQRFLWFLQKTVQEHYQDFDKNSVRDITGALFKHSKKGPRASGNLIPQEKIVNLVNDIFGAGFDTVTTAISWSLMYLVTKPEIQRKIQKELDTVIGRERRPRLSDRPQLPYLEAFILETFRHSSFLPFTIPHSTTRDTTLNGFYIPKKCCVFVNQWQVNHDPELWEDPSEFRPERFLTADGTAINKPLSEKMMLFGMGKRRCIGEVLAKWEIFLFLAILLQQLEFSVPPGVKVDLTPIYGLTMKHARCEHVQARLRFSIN

Cytochrome P450 2C9 = Cytochrome P450 2C9 (Homo sapiens, UniProt P11712); assay: Inhibition of CYP2C9; assay type: ADME
Cytochrome P450 2C19 = Cytochrome P450 2C19 (Homo sapiens, UniProt P33261); assay: Inhibition of CYP2C19; assay type: ADME
Cytochrome P450 3A4 = Cytochrome P450 3A4 (Homo sapiens, UniProt P08684); assay: Inhibition of CYP3A4; assay type: ADME
[7] = Dissociation constant, pKa of the compound; assay type: physicochemical
[8] = Partition coefficient, log P of the compound; assay type: physicochemical; details: octanol/water
[9] = Distribution coefficient, log D of the compound; assay type: physicochemical; details: octanol/water
[10] = Intrinsic clearance in human liver microsomes; assay type: ADME, Microsome
Procedure, shortened: (§3)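 Compound is incubated with human or rat liver microsomes; intrinsic clearance is given in µL min-1 mg-1.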

[11] = Intrinsic clearance in rat liver microsomes; assay type: ADME, Microsome; procedure, shortened: as §3
[12] = Solubility in pH 1.0 buffer; assay type: physicochemical
[13] = Solubility in pH 6.8 buffer; assay type: physicochemical
[14] = Fraction unbound in human serum; assay type: ADME, cell-free
[15] = Fraction unbound in rat serum; assay type: ADME, cell-free
[16] = biological target: T3, C-C chemokine receptor type 4 (Homo sapiens, UniProt P51679); assay: Inhibition of CCR4
T3 sequence (P51679 whole entry): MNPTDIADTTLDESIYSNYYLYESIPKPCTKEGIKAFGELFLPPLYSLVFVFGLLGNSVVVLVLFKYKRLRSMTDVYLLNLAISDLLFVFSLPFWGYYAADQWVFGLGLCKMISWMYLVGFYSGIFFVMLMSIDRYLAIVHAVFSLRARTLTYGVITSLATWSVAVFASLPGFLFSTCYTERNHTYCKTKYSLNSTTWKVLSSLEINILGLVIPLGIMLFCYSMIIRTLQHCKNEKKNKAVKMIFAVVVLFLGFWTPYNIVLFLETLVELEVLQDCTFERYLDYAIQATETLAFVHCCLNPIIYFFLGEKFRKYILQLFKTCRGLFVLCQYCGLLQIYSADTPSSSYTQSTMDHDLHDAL

[17] = biological target: C-C chemokine receptor type 5 (Homo sapiens, UniProt P51681); assay: Inhibition of CCR5
[18] = biological target: T4, C-C chemokine receptor type 7 (Homo sapiens, UniProt P32248); assay: Inhibition of CCR7
T4 sequence (P32248 whole entry): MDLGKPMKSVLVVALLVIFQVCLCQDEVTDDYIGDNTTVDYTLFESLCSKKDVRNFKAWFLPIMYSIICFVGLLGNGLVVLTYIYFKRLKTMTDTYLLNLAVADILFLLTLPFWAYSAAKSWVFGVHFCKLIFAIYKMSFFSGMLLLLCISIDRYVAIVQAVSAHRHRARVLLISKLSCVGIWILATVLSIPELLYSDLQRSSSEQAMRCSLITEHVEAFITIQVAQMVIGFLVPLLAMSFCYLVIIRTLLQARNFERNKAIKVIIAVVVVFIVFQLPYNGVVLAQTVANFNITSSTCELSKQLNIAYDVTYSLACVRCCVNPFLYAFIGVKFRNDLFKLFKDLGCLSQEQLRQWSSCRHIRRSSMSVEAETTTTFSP

[19] = biological target: T5, C-C chemokine receptor type 9 (Homo sapiens, UniProt P51686); assay: Inhibition of CCR9
T5 sequence (P51686 whole entry): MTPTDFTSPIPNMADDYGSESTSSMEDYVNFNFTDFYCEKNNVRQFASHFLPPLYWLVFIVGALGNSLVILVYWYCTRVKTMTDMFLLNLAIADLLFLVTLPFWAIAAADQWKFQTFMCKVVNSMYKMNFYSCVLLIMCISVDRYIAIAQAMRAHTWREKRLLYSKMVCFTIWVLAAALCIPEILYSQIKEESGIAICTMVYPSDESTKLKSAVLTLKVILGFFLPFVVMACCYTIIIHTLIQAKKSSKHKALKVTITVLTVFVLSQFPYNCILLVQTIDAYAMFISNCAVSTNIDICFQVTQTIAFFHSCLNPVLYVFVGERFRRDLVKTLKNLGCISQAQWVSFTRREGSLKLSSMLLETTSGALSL

[20] = biological target: T6, C-X-C chemokine receptor type 2 (Homo sapiens, UniProt P25025); assay: Inhibition of CXCR2
T6 sequence (P25025 whole entry): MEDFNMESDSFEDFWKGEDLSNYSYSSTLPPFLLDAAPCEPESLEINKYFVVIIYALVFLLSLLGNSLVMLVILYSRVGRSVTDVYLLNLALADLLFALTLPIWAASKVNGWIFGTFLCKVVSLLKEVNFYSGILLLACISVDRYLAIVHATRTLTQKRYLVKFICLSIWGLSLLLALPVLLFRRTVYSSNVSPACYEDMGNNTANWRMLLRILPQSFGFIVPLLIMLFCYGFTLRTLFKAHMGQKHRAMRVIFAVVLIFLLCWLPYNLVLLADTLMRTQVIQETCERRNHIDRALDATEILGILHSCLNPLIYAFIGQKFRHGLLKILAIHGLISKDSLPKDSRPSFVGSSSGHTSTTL

[21] = Oral bioavailability in Lewis rat at 10 mg/kg; assay type: ADME, organism-based; details: in vivo
[22] = Tmax in Lewis rat at 10 mg/kg, po; assay type: ADME, organism-based; set-up: dose 10 mg/kg, route oral; details: in vivo
[23] = Half life in Lewis rat at 10 mg/kg, po; assay type: ADME, organism-based; set-up: dose 10 mg/kg, route oral; details: in vivo
[24] = Drug level in Lewis rat blood at 30 mg/kg/day administered through osmotic pump for 5 days; assay type: ADME, organism-based; details: other: administered through osmotic pump, read-out: Drug uptake
Procedure, shortened: (§4)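 Lewis rats (n = 3) receive 30 mg/kg·d via osmotic pumps for 5 days. Blood is sampled on day 5 and analyzed ex vivo.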

Rattus norvegicus = assay: Reduction in actin polymerization in Lewis rat blood at 30 mg/kg/day administered through osmotic pump for 5 days relative to control; assay type: functional; set-up: scale not given: the % may be the effect or the level left; procedure, shortened: as §4

T1 sequence (P61073 whole entry): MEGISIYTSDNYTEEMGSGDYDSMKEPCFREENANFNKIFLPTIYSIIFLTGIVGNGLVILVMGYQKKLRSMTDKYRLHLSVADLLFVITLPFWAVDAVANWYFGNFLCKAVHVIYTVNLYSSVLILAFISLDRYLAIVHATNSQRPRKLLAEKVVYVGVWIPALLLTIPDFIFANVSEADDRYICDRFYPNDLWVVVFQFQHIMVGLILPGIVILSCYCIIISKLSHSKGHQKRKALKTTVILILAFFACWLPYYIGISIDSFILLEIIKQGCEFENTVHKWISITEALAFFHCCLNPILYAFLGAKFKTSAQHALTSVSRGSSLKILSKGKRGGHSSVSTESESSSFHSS
C-X-C chemokine receptor type 4 (Rattus norvegicus, UniProt O08565), sequence (O08565 whole entry): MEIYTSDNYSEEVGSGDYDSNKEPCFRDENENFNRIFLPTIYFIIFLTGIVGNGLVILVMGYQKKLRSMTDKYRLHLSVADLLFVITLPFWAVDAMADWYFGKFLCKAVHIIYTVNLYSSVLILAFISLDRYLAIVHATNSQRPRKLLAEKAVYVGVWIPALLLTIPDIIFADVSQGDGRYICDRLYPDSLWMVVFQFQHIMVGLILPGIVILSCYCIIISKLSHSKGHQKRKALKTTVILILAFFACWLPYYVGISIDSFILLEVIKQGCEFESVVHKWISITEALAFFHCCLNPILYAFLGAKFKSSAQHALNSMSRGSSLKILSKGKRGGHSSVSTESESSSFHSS
C-C chemokine receptor type 5, sequence (P51681 whole entry): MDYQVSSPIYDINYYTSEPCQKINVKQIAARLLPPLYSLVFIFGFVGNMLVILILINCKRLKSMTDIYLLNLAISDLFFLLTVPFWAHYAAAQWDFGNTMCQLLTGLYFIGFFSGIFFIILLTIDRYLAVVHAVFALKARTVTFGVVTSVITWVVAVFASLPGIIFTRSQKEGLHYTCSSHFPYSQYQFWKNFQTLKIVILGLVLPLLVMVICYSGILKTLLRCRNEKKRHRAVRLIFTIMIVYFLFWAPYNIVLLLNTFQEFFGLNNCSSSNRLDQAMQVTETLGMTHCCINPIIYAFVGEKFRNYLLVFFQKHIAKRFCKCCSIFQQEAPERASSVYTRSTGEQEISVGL
Cytochrome P450 2C19, sequence (P33261 whole entry): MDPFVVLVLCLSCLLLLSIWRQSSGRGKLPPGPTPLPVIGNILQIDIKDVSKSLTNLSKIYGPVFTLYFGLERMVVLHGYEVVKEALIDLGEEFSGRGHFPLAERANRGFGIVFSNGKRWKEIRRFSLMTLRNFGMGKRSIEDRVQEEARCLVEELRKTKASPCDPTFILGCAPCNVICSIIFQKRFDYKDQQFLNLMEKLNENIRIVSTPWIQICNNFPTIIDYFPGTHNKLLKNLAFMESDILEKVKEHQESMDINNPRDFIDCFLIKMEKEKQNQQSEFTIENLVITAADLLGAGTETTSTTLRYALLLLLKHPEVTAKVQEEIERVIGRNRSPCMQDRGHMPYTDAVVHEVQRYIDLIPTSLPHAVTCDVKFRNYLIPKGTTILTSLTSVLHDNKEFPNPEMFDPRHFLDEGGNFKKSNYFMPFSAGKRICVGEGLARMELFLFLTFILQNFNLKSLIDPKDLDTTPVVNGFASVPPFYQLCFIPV
Cytochrome P450 2C9, sequence (P11712 whole entry): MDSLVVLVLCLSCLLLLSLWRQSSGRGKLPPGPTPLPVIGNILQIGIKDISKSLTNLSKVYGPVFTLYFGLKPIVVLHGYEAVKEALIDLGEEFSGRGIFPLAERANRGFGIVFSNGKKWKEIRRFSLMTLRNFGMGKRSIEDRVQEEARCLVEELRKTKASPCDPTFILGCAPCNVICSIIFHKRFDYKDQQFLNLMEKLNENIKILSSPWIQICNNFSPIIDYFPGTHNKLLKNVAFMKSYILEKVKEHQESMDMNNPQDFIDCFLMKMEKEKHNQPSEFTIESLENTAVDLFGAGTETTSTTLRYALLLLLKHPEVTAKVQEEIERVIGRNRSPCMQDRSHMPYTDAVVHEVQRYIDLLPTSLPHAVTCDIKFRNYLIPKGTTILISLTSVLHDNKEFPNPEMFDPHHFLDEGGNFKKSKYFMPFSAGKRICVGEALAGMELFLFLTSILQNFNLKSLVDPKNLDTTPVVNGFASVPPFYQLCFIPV
Cytochrome P450 3A4, sequence (P08684 whole entry): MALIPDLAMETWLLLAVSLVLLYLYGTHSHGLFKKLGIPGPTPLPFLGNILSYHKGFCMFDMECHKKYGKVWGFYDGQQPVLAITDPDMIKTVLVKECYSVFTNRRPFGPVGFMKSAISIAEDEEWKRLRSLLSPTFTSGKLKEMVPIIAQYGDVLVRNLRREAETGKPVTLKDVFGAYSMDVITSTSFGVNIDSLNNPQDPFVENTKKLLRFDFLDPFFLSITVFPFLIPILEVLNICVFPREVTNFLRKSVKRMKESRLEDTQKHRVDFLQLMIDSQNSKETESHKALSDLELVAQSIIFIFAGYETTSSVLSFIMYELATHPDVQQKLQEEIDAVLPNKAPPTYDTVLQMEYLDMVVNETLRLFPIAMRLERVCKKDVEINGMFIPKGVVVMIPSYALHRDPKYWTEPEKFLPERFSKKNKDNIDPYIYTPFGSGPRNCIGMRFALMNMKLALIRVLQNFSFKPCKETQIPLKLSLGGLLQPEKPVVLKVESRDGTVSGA

Structure (SMILES): CN(/C(=N/C1CCCCC1)SCC1=CSC2=NCCN12)C1CCCCC1
IC50 [1]: 3380 nM
IC50 [2]: 931 nM
IC50 [3]: > 100000 nM
IC90 [3]: > 100000 nM

Structure (SMILES): c1ccc2c(c1)nc1scc(CS/C(=N\C3CCCCC3)NC3CCCCC3)n12
IC50 [1]: > 10000 nM
IC50 [2]: 8120 nM

Structure (SMILES): C1=C(CSC(=NC2CCCCC2)NC2CCCCCC2)N2CCN=C2S1
IC50 [1]: 28 nM
IC50 [2]: 6.6 nM
IC50 [3]: 40 nM
IC90 [3]: 1140 nM

Structure (SMILES): CC1(C)CN2C(CS/C(=N\C3CCCCCC3)NC3CCCCCC3)=CSC2=N1
IC50 [1]: 8.8 nM
IC50 [2]: 2.1 nM
IC50 [3]: 10 nM
IC90 [3]: 130 nM

Structure (SMILES): NC(N)=NCCC[C@@H]1NC(=O)[C@H](CCCN=C(N)N)NC(=O)[C@@H](Cc2ccc(O)cc2)NC(=O)CNC(=O)[C@H](c2ccc3ccccc3c2)NC1=O
IC50 [1]: 109 nM
IC50 [4]: 1440 nM

Structure (SMILES): C1=C(CSC(=NC2CCCCC2)NC2C3CC4CC(C3)CC2C4)N2CCN=C2S1 (stereo not given)
IC50 [1]: 81 nM
IC50 [2]: 13 nM

Structure (SMILES): C1=C(CS/C(=N\C2CCCCC2)NC23CC4CC(CC(C4)C2)C3)N2CCN=C2S1
IC50 [1]: 1870 nM
IC50 [2]: 304 nM

Now from value to compound, other results behind:

IC50 [1]: > 10000 nM
IC50 [2]: 5270 nM
Structure (SMILES): C1=C(CS/C(=N\C2CCCCC2)Nc2ccccc2)N2CCN=C2S1

IC50 [1]: > 10000 nM
Structure (SMILES): CC(C)/N=C(/NC(C)C)SCC1=CSC2=NCCN12

IC50 [1]: 855 nM
IC50 [2]: 75 nM
Structure (SMILES): CCCCCCNC(=NC1CCCCC1)SCC1=CSC2=NCCN12

IC50 [1]: 48 nM
IC50 [4]: 55 nM
IC50 [2]: 11 nM
IC50 (Blood [5]): 32 nM
IC50 (Blood [6]): 86 nM
IC50 (Cytochrome P450 1A2): > 10000 nM
IC50 (Cytochrome P450 2C9): > 10000 nM
IC50 (Cytochrome P450 2C19): > 10000 nM
IC50 (Cytochrome P450 3A4): 3860 nM
pKa [7]: 7.7
logP [8]: 3.5
logD [9]: -0.2
microsomal CLint [10]: 51 µL/min/mg
microsomal CLint [11]: 411 µL/min/mg
solubility [12]: > 5000 µg/mL
solubility [13]: > 5000 µg/mL
fraction unbound [14]: 0.29
fraction unbound [15]: 0.54
IC50 [16]: > 3000 nM
IC50 [17]: > 3000 nM
IC50 [18]: > 3000 nM
IC50 [19]: > 3000 nM
IC50 [20]: > 3000 nM
bioavailability [21]: 14%
Tmax [22]: 0.5 h
half-life [23]: 7.2 h
concentration at 120 h [24]: 1000 nM
IC50 [3]: 40 nM
IC90 [3]: 720 nM
Structure (SMILES): C1=C(CS/C(=N\C2CCCCC2)NC2CCCCC2)N2CCN=C2S1
Activity (Rattus norvegicus): >80%
